From ChEMBL document CHEMBL1135994, “Potent, novel in vitro inhibitors of the Pseudomonas aeruginosa deacetylase LpxC” (J Med Chem, 2002) come the findings set out here.

Molecules are shown by their SMILES.

The target in the experiment is T1, UDP-3-O-acyl-N-acetylglucosamine deacetylase (Pseudomonas aeruginosa (strain ATCC 15692 / PAO1 / 1C / PRS 101 / LMG12228), UniProt P47205).
T1 sequence (P47205 whole entry): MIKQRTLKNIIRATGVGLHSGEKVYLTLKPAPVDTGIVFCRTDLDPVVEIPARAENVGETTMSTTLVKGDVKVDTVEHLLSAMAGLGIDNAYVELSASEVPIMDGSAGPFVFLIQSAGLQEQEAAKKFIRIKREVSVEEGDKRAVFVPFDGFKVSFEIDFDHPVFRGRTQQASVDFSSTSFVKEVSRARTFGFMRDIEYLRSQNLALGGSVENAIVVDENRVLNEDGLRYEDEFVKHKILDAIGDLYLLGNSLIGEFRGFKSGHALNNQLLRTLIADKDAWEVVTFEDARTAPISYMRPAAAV
The experiment is described as follows: Inhibition of Pseudomonas aeruginosa UDP-3-O-acyl-N-acetylglucosamine Deacetylase (LpxC) in vitro. A digest of the protocol: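 Purified recombinant P. aeruginosa LpxC (IPTG-induced, zinc-reconstituted) at 2 nM incubated with 150 nM [3H-acetyl]-UDP-3-O-(R-3-hydroxydecanoyl)-GlcNAc for 90 min at room temperature (22 °C). Buffer is sodium phosphate pH 7.5 with 1 mg/mL BSA. Stopped with activated charcoal suspension. Released [3H]-acetate in the clarified supernatant counted by scintillation. 5 mM EDTA controls define nonspecific tritium release. IC50 determined.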
A word on the IC50: it is the concentration needed to halve the response being measured. A higher IC50 goes with a need for much substance. `O=C(NO)C1COC(c2ccc(COc3cccc([N+](=O)[O-])c3)cc2)=N1` (stereo not drawn) had a half-maximal inhibitory concentration (IC50) of 0.56 µM.

Compound `O=C(NO)C1COC(c2ccc(F)c(Br)c2)=N1` (stereo not drawn) registered an IC50 of 4.9 µM.

`O=C(NO)C1COC(c2cccc(OC(F)(F)F)c2)=N1` (stereo not drawn): half-maximal inhibition (IC50) required 6 µM.

In turn, `C=CCCOc1ccc(C(=O)NC(CO)C(=O)NO)cc1` (stereo not drawn) came in with an IC50 of 3.9 µM.

`O=C(NO)C1COC(c2[nH]c3ccc(F)cc3c2Cl)=N1` (stereo not drawn) showed an IC50 of 0.3 µM.

The compound `Cc1ccc(C(=O)NC(CO)C(=O)NO)cc1` (stereo not drawn) came in with a half-maximal inhibitory concentration (IC50) of over 50 µM.

Compound `C=CCOc1ccc(C2=NC(C(=O)NO)CO2)cc1F` (stereo not drawn) yielded a half-inhibitory concentration (IC50) of 1.4 µM.

`O=C(NO)C1COC(c2cccc(C(F)(F)F)c2)=N1` (stereo not drawn) returned a half-inhibitory concentration (IC50) of 2.5 µM.

Compound `CCOc1cc(C2=NC(C(=O)NO)CO2)ccc1F` (stereo not drawn) gave an IC50 of 1 µM.

Turning to `O=C(NO)C1COC(c2ccc([N+](=O)[O-])cc2)=N1` (stereo not drawn), 5.4 µM corresponded to half-maximal inhibition (IC50).

Compound `O=C(NO)C1CCOC(c2ccc(F)c(C(F)(F)F)c2)=N1` (stereo not drawn) yielded an IC50 of 21.2 µM.

Consider `O=C(NO)C1COC(c2ccc(C(F)(F)F)cc2)=N1` (stereo not drawn), for which half-maximal inhibition (IC50) required 7.8 µM.

For the compound `O=C(NO)C1COC(c2ccc(Br)cc2)=N1` (stereo not drawn), the half-inhibitory concentration (IC50) worked out at 2.7 µM.

In turn, `Cc1ccc(C2=NC(C(=O)NO)CCO2)cc1` (stereo not drawn) had an IC50 of over 50 µM.

In the case of `O=C(NO)C1COC(c2ccc(I)cc2)=N1` (stereo not drawn), the half-maximal inhibitory concentration (IC50) came out at 5.5 µM.

As to `Cc1c(C2=NC(C(=O)NO)CO2)cnn1-c1ccccc1` (stereo not drawn), the IC50 is over 30 µM.

`CCCCn1nc(C2=NC(C(=O)NO)CO2)c2ccccc21` (stereo not drawn) showed an IC50 of 10 µM.

As for `O=C(NO)C1COC(c2ccc(OCc3ccccc3C(F)(F)F)c(F)c2)=N1` (stereo not drawn), the half-maximal inhibitory concentration (IC50) amounted to 9.6 µM.

As for `O=C(NO)C1CSC(c2ccc(F)cc2)=N1` (stereo not drawn), the IC50 came out at 62.5 µM.

In turn, `CCCCn1nc2ccccc2c1C1=NC(C(=O)NO)CO1` (stereo not drawn) gave an IC50 of 12 µM.

On to `O=C(NC(CO)C(=O)NO)c1ccc(F)cc1` (stereo not drawn), for which the 50% inhibitory concentration (IC50) is over 50 µM.

On to `O=C(NO)C1COC(c2ccc(O)cc2)=N1` (stereo not drawn), for which the 50% inhibitory concentration (IC50) was over 30 µM.

For `O=C(NO)C1COC(c2[nH]nc3ccccc23)=N1` (stereo not drawn), the IC50 came to 5.5 µM.

As for `CCCc1cc(C2=NC(C(=O)NO)CO2)cc(OC(F)(F)F)c1OC` (stereo not drawn), the midpoint of inhibition, the IC50, lay at 0.5 µM.

In turn, `O=C(NO)C1COC(c2ccc(C(F)(F)F)nc2)=N1` (stereo not drawn) registered an IC50 of 10 µM.

In turn, `O=C(NO)C1COC(c2ccc(OC(F)(F)F)cc2)=N1` (stereo not drawn) returned an IC50 of 5 µM.

As for `O=C(NC(CO)C(=O)NO)c1n[nH]c2ccccc12` (stereo not drawn), inhibition was half-maximal at 13 µM (IC50).

In turn, `C=CCc1c(C)c(C2=NC(C(=O)NO)CO2)cc(F)c1OC` (stereo not drawn) had a half-inhibitory concentration (IC50) of 3.3 µM.

In turn, `CCCc1cc(C2=NC(C(=O)NO)CO2)ccc1F` (stereo not drawn) gave a half-inhibitory concentration (IC50) of 0.96 µM.

Take `O=C(NO)C1COC(c2cc(F)cc(C(F)(F)F)c2)=N1` (stereo not drawn): the 50% inhibitory concentration (IC50) was 25 µM.

On to `O=C(NO)C1COC(c2ccc(OCc3cccc(F)c3)c(OC(F)(F)F)c2)=N1` (stereo not drawn), for which the concentration for half-maximal inhibition (IC50) stood at 0.25 µM.

The compound `C=CCCOc1ccc(C2=NC(C(=O)NO)CO2)cc1OC(F)(F)F` (stereo not drawn) registered an IC50 of 0.35 µM.

The compound `O=C(NO)C1COC(c2ccc(OC(F)(F)F)c(Cl)c2)=N1` (stereo not drawn) gave an IC50 of 30 µM.

Take `O=C(NO)C1CCOC(c2cc3cc(F)ccc3[nH]2)=N1` (stereo not drawn): half-maximal inhibition (IC50) required 31.2 µM.

In the case of `CCOc1cc(C(=O)NC(CO)C(=O)NO)ccc1F` (stereo not drawn), the IC50 stood at 46 µM.

For `Cc1c(C2=NC(C(=O)NO)CS2)cnn1-c1ccccc1` (stereo not drawn), the 50% inhibitory concentration (IC50) was over 60 µM.

Turning to `C=CCOc1ccc(C(=O)NC(CO)C(=O)NO)cc1OC(F)(F)F` (stereo not drawn), inhibition was half-maximal at 7.5 µM (IC50).

As to `O=C(NO)C1CSC(c2ccc(OC(F)(F)F)cc2)=N1` (stereo not drawn), the IC50 was determined as 21.7 µM.

`C=CCCOc1ccc(C2=NC(C(=O)NO)CO2)cc1` (stereo not drawn) registered an IC50 of 5.6 µM.

In turn, `O=C(NO)C1COC(c2cnn(-c3ccccc3)c2C(F)(F)F)=N1` (stereo not drawn) registered an IC50 of over 30 µM.

Compound `C=CCCOc1ccc(C2=NC(C(=O)NO)CS2)cc1` (stereo not drawn) returned a half-inhibitory concentration (IC50) of 58.7 µM.

As to `CC(=O)Nc1ccc(C2=NC(C(=O)NO)CO2)cc1` (stereo not drawn), the concentration for half-maximal inhibition (IC50) is over 30 µM.

The compound `O=C(NO)C1COC(c2ccc(F)c(C(F)(F)F)c2)=N1` (stereo not drawn) returned a half-maximal inhibitory concentration (IC50) of 1.3 µM.

`CC(=O)c1ccc(C2=NC(C(=O)NO)CO2)cc1` (stereo not drawn) came in with an IC50 of 18 µM.

For `C=CCOc1ccc(C2=NC(C(=O)NO)CO2)cc1C(F)(F)F` (stereo not drawn), inhibition was half-maximal at 2.2 µM (IC50).

`CN(C)c1ccc(C2=NC(C(=O)NO)CO2)cc1` (stereo not drawn) showed a concentration for half-maximal inhibition (IC50) of 4.9 µM.

In the case of `CCCc1cc(C2=NC(C(=O)NO)CS2)cc(OC(F)(F)F)c1OC` (stereo not drawn), it took 17.8 µM to reach half-maximal inhibition (IC50).

`Cc1ccc(C2=NC(C(=O)NO)CS2)cc1` (stereo not drawn) returned a 50% inhibitory concentration (IC50) of 38.5 µM.

As to `CCCCc1ccc(C2=NC(C(=O)NO)CO2)cc1` (stereo not drawn), half-maximal inhibition (IC50) required 7.3 µM.

The compound `O=C(NO)C1COC(c2ccc(OCc3cccc([N+](=O)[O-])c3)cc2)=N1` (stereo not drawn) gave an IC50 of 1 µM.

`CCCc1cc(C(=O)NC(CO)C(=O)NO)cc(OC(F)(F)F)c1OC` (stereo not drawn) showed a 50% inhibitory concentration (IC50) of over 50 µM.

For `C=CCOc1ccc(C2=NC(C(=O)NO)CO2)cc1OC(F)(F)F` (stereo not drawn), the concentration for half-maximal inhibition (IC50) was found to be 0.12 µM.

In the case of `Cc1cc(C2=NC(C(=O)NO)CO2)ccc1F` (stereo not drawn), half-maximal inhibition (IC50) was put at 1.2 µM.

`COc1ccc(C2=NC(C(=O)NO)CO2)cc1OC(F)(F)F` (stereo not drawn) came in with an IC50 of 0.16 µM.

With `O=C(NO)C1COC(c2cc3cc(F)ccc3[nH]2)=N1` (stereo not drawn), 1.6 µM corresponded to half-maximal inhibition (IC50).

The compound `COc1c(F)cc(C2=NC(C(=O)NO)CO2)cc1Br` (stereo not drawn) registered an IC50 of 9 µM.

On to `O=C(NO)C1COC(c2ccccc2OC(F)(F)F)=N1` (stereo not drawn), for which the IC50 is over 10 µM.

`CCCCCCCOc1ccc(C2=NC(C(=O)NO)CO2)cc1` (stereo not drawn): the 50% inhibitory concentration (IC50) was over 30 µM.

Regarding `Cc1ccc(C2=NC(C(=O)NO)CO2)cc1` (stereo not drawn), inhibition was half-maximal at 20 µM (IC50).

As for `CCCc1ccc(-c2ccc(C3=NC(C(=O)NO)CO3)cc2)cc1` (stereo not drawn), the IC50 is 0.28 µM.

In turn, `O=C(NO)C1COC(c2ccc(OCc3cccc(C(F)(F)F)c3)c(F)c2)=N1` (stereo not drawn) gave an IC50 of 0.84 µM.

`O=C(NO)C1COC(c2ccc(F)cc2)=N1` (stereo not drawn) had an IC50 of 6 µM.

With `CC(C)=CCOc1ccc(C2=NC(C(=O)NO)CO2)cc1OC(F)(F)F` (stereo not drawn), the concentration for half-maximal inhibition (IC50) worked out at 0.19 µM.
